DNA FID counter: compounds displacing fluorescent DNA intercalator, primary screen, artefact control for HCV NS3 helicase inhibitor project, biochemical, FID fluorescence. inhibition, % at 7.9 µM. DNA fluorescent intercalator displacement. 0.17% of 290,000 active; in the data active means inhibition above about 37%;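 further: 0% = vehicle and 100% = reference compound; higher means more ethidium bromide displaced from hairpin DNA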
EBNA-1 inhibitor: EBNA-1 DNA-binding inhibitors, primary screen, biochemical, fluorescence polarization; 0.34% of 300,000 active; inhibition, % at 14.8 µM; in the data active means inhibition above about 28%
NS3 helicase inh: inhibitors of HCV NS3 helicase, primary screen, biochemical, Cy5 molecular beacon fluorescence; NS3 helicase DNA unwinding; inhibition, % at 10.9 µM; 0.56% of 290,000 active; AID 1800, 2009;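 active means inhibition above the mean of all tested compounds plus 3 SD, set per campaign, cut at about 35% in these data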;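 further: 0% = DMSO wells and 100% = thioflavine S control wells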
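Control set: DMSO versus 110 µM thioflavine S; Material: NS3 helicase fragment of HCV; Measured by: Cy5 fluorescence at 0 and 60 min, beacon hairpin quenching; Read-out basis: percent inhibition from t60/t0 fluorescence ratio; Times: reaction time 60 min, 25 °C; Repeats: single replicate; Compound dosing: single dose, 10.9 µM nominal final, DMSO 0.8% final.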
ZTA DNA inh: blocks Epstein-Barr virus ZTA, an EBNA-1 counter-screen; ZTA-DNA binding, fluorescence polarization; 0.15% of 320,000 active; inhibition, % at 11 µM; P03206; in the data active means inhibition above about 33%
Target sequence (P03206 whole entry, looked up): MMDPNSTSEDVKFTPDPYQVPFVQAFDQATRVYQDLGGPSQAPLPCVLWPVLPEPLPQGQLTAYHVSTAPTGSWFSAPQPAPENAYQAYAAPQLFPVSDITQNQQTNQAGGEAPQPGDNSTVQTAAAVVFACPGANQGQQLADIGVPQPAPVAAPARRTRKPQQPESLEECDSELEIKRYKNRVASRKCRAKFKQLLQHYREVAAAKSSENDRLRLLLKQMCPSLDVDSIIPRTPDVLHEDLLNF
GPR7 antag: GPR7 receptor antagonists, primary screen, cell-based, fluorescence, single concentration; GPR7-expressing cells, fluorescence antagonist assay; inhibition, % at 4.4 µM; 1.1% of 290,000 active; AID 1861, 2009; in the data active means inhibition above about 16%, passing the limit was not always enough;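 further: cells stimulated with the agonist NPW; 0% = agonist with vehicle and 100% = vehicle without agonist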
Zta DNA confirm: EBV Zta binding to ZRE DNA, inhibitors, confirmation, biochemical, fluorescence polarization, triplicate | shares compounds with ZTA DNA inh | AID 2361, 2010 | inhibition, % at 11.1 µM | 30% of 320 active;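 active means mean inhibition across triplicate runs above the hit threshold derived for the original primary screen, cut at about 33% in these data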;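 further: 0% = Zta with DMSO and 100% = wells lacking Zta protein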
EBNA-1 counter: EBNA-1 DNA-binding inhibition, counter-screen for ZTA inhibitor project, biochemical, fluorescence polarization | shares compounds with ZTA DNA inh | inhibition, % at 14.8 µM | 320 tested, under 10 active | AID 2362, 2010; call rule not given here
Starred values were filed as active, the others as inactive; · = not tested or not shown; + = active, no number. The list is not random: actives were taken first. Their share in the collection is about 2%.

SMILES | DNA FID counter | EBNA-1 inhibitor | NS3 helicase inh | ZTA DNA inh | GPR7 antag | Zta DNA confirm | EBNA-1 counter
CCCCCn1c(=O)[nH]c2cc(C(=O)NCCc3ccc(OC)c(OC)c3)ccc2c1=O | -0.6 | -6.9 | -8.8 | -6.2 | 5.5 | · | ·
NC1=NC[C@H](c2ccccc2)N1CCCCC1CCCCC1 | · | 6.0 | · | 33.0* | · | 1.9 | -12.7
Cc1ccc(S(=O)(=O)Nc2ccccc2C(=O)OC(C)C(=O)Nc2ccc3ccccc3c2)cc1[N+](=O)[O-] (stereo unspecified) | -2.4 | -7.9 | -17.7 | 1.9 | 9.7 | · | ·
CN(C)c1ccc(N/C=C/C(=O)c2ccc(F)cc2)cc1 | -13.7 | 4.1 | 20.4 | 78.3* | -12.8 | 13.2 | 2.5
CCOc1cc(/C=C2/C(=O)ON=C2C)ccc1OCc1ccc(F)cc1 | -4.5 | -4.2 | 6.5 | 35.4* | -5.7 | 4.5 | 0.0
CC1=[N+](C)c2ccc3ccccc3c2C1(C)C | -2.3 | 1.2 | -19.7 | + | 2.9 | 69.0* | 18.2
N#Cc1ccc(NCC(=O)Nc2ccc(S(=O)(=O)N3CCCCC3)cc2)cc1 | · | · | · | -8.5 | · | · | ·
C#CCOCCOCCOCCNc1nc(N2CCN(C(=O)CCCCCCCCCCNC(=O)[C@H](CCCCN)n3cc(C[C@@H](C)CC)nn3)CC2)nc(N2CCN(C(=O)CCCCCCCCCCNC(=O)[C@@H]([C@H](C)O)n3cc(C)nn3)CC2)n1 | · | -1.2 | · | 49.6* | · | 32.9 | -7.6
C[C@H]1CCC(=O)N([C@H](COc2ccccc2)Cc2ccccc2)CC1 | -39.8 | 13.9 | -3.4 | 40.0* | 13.7 | 4.4 | 2.6
CCOc1ccccc1N(C)S(=O)(=O)c1ccc2c(c1)N(C(C)=O)CCO2 | -40.0 | -5.7 | 4.8 | -1.2 | 1.6 | · | ·
CCCCc1cc(=O)oc2c3c(cc(OCC(=O)N4CCC[C@H]4C(=O)O)c12)OC(C)(C)CC3 | -30.4 | -3.5 | 8.9 | 7.4 | -5.5 | · | ·
COc1ccc(C(=O)N(C)CCCC2CCCC2)cc1OC1CCN(C(C)C)CC1 | 25.4 | 8.3 | -14.1 | 34.2* | -9.1 | -2.6 | -9.7
